Assay results taken from ChEMBL document CHEMBL5653631, “A Potent and Selective ULK1 Inhibitor Suppresses Autophagy and Sensitizes Cancer Cells to Nutrient Stress” (iScience, 2018).
One block for each compound: values may come before it.

How the values were obtained:
[1] = target: Cyclin-dependent kinase 13 (Homo sapiens) (UniProt Q14004); assay: Inhibition of human recombinant CHED at 500 nM related to control ULK1
[2] = target: T1, cGMP-dependent protein kinase 2 (Homo sapiens) (UniProt Q13237); assay: Inhibition of human recombinant PKG2 at 500 nM related to control ULK1
T1 sequence (whole entry): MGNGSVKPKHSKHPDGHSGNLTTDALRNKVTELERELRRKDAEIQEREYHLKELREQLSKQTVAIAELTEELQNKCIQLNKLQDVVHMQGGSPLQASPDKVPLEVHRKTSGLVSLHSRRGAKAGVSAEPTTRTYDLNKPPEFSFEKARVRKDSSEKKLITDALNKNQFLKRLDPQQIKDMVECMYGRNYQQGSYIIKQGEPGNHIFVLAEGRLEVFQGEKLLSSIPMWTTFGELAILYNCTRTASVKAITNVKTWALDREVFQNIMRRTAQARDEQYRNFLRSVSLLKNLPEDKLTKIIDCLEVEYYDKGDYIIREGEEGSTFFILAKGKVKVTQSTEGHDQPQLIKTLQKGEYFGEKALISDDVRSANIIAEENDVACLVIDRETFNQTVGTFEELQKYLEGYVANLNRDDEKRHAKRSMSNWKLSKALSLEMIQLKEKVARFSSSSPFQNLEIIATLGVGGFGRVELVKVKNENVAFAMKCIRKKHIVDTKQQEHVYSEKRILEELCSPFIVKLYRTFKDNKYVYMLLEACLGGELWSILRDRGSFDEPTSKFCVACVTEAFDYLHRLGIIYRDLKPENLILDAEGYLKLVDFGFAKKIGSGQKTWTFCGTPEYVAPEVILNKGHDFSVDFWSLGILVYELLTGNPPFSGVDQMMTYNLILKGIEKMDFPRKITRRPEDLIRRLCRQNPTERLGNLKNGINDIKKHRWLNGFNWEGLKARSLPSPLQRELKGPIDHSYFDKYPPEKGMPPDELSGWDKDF

[3] = target: MAP kinase-interacting serine/threonine-protein kinase 2 (Homo sapiens, UniProt Q9HBH9); assay: Inhibition of human recombinant MNK2 at 15 nM in presence of ATP by radiometric assay relative to control
MAP kinase-interacting serine/threonine-protein kinase 2, sequence (Q9HBH9 whole entry, looked up): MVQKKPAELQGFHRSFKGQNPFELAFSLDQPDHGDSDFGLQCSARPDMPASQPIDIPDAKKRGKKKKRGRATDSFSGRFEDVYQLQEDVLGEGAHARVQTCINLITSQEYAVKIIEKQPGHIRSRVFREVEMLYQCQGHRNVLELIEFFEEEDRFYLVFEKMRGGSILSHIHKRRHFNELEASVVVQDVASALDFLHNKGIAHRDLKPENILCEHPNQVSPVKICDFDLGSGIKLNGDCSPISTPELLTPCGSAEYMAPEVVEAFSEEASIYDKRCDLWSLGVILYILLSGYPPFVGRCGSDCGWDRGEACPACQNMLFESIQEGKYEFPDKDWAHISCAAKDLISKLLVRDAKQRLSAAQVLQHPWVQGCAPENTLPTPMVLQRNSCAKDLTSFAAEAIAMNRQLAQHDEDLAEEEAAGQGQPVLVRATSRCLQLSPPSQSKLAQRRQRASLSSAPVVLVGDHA

[4] = target: Receptor tyrosine-protein kinase erbB-2 (Homo sapiens) (UniProt P04626); assay: Inhibition of human recombinant ErbB2 at 15 nM related to control ULK1
Receptor tyrosine-protein kinase erbB-2 (Homo sapiens), sequence (P04626 whole entry): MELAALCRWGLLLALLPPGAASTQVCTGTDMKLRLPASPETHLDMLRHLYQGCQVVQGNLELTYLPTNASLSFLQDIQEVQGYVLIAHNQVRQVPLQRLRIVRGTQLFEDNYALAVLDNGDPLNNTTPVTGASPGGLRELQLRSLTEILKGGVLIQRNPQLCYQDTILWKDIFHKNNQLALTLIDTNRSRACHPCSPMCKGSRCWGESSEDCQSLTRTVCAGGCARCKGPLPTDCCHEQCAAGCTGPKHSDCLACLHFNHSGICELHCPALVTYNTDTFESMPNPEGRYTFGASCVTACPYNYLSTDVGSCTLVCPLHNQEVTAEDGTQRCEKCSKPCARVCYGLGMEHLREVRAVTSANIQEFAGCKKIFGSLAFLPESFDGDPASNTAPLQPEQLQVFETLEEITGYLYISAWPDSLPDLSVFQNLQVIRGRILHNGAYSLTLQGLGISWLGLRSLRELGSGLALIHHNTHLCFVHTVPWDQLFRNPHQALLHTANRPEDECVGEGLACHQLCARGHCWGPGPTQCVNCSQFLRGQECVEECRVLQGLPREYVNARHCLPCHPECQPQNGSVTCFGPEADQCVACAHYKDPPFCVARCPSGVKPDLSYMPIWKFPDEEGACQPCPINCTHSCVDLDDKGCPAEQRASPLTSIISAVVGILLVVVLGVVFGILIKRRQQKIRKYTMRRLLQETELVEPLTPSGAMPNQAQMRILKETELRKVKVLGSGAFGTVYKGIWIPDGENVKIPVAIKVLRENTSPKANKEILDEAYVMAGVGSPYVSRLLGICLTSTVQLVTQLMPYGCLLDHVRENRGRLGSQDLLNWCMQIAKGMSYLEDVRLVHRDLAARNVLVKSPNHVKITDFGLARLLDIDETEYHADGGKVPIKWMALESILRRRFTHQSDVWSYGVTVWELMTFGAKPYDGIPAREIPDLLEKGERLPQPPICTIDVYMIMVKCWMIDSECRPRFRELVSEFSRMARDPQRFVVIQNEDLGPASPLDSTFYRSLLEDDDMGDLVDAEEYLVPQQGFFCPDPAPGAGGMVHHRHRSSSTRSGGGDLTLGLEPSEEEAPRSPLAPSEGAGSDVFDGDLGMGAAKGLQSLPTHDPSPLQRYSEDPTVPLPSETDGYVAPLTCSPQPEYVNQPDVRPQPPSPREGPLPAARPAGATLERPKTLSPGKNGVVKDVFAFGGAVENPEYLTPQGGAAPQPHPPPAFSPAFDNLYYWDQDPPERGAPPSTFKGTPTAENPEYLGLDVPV

[5] = target: Death-associated protein kinase 1 (Homo sapiens) (UniProt P53355); assay: Inhibition of human recombinant DAPK1 at 15 nM related to control ULK1
Death-associated protein kinase 1 (Homo sapiens), sequence (P53355 whole entry, looked up): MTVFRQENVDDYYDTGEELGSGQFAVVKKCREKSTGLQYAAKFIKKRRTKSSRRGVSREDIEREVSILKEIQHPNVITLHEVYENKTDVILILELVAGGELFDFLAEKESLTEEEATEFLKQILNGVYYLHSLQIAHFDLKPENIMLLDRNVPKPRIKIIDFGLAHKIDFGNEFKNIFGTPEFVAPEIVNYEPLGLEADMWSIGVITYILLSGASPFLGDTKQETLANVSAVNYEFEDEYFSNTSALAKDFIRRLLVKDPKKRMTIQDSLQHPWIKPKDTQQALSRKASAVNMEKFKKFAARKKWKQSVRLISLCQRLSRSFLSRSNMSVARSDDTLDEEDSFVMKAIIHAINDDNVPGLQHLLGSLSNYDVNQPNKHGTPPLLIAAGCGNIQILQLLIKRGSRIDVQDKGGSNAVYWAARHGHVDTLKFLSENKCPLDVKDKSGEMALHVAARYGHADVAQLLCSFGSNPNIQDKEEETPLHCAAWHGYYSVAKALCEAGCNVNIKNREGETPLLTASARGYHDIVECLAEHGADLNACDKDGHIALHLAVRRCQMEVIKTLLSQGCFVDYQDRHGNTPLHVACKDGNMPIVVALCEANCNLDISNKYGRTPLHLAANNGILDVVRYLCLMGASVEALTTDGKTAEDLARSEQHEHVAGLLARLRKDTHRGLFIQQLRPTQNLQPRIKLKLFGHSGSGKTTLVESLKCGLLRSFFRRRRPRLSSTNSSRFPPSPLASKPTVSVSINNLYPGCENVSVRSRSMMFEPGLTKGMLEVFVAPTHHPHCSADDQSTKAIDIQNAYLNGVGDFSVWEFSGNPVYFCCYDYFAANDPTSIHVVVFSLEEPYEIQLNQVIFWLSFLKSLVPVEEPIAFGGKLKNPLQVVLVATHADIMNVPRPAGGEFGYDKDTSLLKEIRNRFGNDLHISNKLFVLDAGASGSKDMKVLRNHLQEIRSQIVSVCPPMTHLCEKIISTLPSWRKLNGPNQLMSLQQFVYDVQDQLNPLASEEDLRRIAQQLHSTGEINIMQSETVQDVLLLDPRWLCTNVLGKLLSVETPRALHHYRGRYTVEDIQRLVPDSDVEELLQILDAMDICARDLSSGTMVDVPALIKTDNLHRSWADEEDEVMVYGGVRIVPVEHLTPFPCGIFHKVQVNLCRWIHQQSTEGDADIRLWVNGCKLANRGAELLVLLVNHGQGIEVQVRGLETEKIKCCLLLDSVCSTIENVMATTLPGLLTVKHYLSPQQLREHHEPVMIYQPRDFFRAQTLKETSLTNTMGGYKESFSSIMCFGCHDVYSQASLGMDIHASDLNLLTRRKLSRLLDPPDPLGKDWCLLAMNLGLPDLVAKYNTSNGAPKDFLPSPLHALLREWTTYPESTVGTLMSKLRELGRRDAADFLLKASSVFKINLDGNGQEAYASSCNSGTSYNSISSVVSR

[6] = target: T2, Activin receptor type-1 (Homo sapiens) (UniProt Q04771); assay: Inhibition of human recombinant ALK2 at 15 nM in presence of ATP by radiometric assay relative to control
T2 sequence (whole entry): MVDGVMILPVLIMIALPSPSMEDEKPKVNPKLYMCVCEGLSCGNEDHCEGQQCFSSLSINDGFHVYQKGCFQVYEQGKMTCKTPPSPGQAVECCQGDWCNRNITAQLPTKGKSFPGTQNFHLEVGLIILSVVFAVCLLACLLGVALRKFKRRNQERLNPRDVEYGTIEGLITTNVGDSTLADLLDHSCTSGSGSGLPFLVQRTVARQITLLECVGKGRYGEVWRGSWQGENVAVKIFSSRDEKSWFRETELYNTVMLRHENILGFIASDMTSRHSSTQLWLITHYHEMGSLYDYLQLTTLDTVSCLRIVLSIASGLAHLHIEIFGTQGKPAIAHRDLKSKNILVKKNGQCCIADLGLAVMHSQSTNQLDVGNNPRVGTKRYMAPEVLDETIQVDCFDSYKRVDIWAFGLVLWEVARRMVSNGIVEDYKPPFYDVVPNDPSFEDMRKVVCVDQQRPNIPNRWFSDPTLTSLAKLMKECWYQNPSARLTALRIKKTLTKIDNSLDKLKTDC
Procedure, shortened: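 Panel of 327 recombinant human kinases, each assayed in vitro by radiometric activity assay in duplicate at a single inhibitor concentration per compound, chosen with reference to its ULK1 inhibition. Activity remaining was expressed as percent of vehicle control, and percent inhibition was calculated as 100 minus percent activity remaining.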

[7] = target: LIM domain kinase 1 (Homo sapiens) (UniProt P53667); assay: Inhibition of human recombinant LIMK1 at 40 nM related to control ULK1
LIM domain kinase 1 (Homo sapiens), sequence (P53667 whole entry, looked up, the tested form may be a part): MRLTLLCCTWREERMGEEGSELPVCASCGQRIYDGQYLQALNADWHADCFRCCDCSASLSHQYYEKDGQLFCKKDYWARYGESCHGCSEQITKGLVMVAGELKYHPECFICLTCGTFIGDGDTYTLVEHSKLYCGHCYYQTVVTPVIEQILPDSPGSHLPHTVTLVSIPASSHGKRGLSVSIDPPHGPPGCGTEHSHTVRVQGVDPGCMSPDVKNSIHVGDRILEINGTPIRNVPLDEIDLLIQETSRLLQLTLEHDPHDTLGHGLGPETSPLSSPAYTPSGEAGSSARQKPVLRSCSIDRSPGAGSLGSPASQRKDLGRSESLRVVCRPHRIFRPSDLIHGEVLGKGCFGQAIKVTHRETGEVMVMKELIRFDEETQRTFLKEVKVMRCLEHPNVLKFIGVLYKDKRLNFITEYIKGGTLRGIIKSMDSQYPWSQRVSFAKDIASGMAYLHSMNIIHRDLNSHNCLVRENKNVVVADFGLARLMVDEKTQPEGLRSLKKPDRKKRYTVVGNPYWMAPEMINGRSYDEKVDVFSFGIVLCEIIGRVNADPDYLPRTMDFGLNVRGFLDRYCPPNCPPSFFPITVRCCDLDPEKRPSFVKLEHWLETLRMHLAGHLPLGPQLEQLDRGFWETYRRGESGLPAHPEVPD

[8] = species: Homo sapiens; assay: Inhibition of human recombinant KHS1 at 40 nM related to control ULK1
[9] = target: T3, Protein kinase C zeta type (Homo sapiens) (UniProt Q05513); assay: Inhibition of human recombinant PKCz at 40 nM related to control ULK1
T3 sequence (whole entry): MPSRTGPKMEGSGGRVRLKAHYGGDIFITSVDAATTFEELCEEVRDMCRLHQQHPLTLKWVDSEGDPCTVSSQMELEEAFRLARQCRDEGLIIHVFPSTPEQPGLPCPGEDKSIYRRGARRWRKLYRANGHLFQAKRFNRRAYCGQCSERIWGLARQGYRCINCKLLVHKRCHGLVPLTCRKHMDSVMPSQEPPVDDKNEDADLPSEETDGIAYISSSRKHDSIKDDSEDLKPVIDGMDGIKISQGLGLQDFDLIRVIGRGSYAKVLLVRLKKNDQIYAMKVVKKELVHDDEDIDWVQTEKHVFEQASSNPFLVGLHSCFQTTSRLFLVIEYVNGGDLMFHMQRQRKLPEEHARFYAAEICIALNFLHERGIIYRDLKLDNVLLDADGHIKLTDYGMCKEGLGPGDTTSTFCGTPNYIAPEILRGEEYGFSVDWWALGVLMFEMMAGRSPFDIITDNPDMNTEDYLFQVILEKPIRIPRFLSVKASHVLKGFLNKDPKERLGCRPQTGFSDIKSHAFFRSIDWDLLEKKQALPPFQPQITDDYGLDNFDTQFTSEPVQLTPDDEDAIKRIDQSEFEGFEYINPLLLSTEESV

fold change (FC) [1]: 0 | fold change (FC) [2]: 0.03
Compound: CNC(=O)c1ccccc1Oc1nc(Nc2cc(OC)c(OC)c(OC)c2)ncc1Br

inhibition [3]: 26% | fold change (FC) [4]: 0 | inhibition [6]: 26%
Compound: CC(C)[C@H](NC(=O)c1cc(-c2cnn3cc(-c4ccc(OCCN5CCCCC5)cc4)cnc23)cs1)C(F)(F)F
fold change (FC) [5]: 0.05

fold change (FC) [7]: 0.21 | fold change (FC) [8]: 0 | fold change (FC) [9]: 0
Compound: O=C(N[C@@H](C1CC1)C(F)(F)F)c1cc(-c2cnn3cc(-c4ccc(F)cc4)cnc23)cs1
